Measured values taken from ChEMBL document CHEMBL1150676, “Two new biologically active triterpenoidal saponins acylated with salicylic acid from Albizia adianthifolia” (J Nat Prod, 2003).
Active and inactive are the calls of the source. The calls are words filed in the database; no cut-off is given here.

Experiments:
Jurkat [1] = assay: Cytotoxicity against human Jurkat cells at 1 uM; format: functional, cell-based
Procedure, shortened: (§1)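 Jurkat human T-cell leukemia cells exposed to compounds at 10⁻²–10 μM. Proliferation read by ³H-thymidine incorporation and expressed as stimulation index (SI). Mean ± SE, n = 4.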

[2] = Toxicity in sheep erythrocytes assessed as induction of hemolysis; format: cell-based, Ovis aries, Erythrocyte; settings: read-out: HD50 (the source's name)
Procedure, shortened: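 Hemolysis measured on sheep erythrocytes, tested up to 400 μg/mL. Activity expressed as HC50 (μg/mL).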

Jurkat [3] = assay: Immunomodulatory effect in human Jurkat cells assessed as cell proliferation stimulation index at 1 to 10 uM by [3H]thymidine incorporation assay
Jurkat [4] = assay: Immunomodulatory effect in human Jurkat cells by [3H]thymidine incorporation assay
Jurkat [5] = assay: Inhibition of human Jurkat cell proliferation at 1 uM by [3H]thymidine incorporation assay
Jurkat [6] = assay: Immunomodulatory effect in human Jurkat cells assessed as cell proliferation stimulation index at 0.01 uM by [3H]thymidine incorporation assay
Jurkat [7] = assay: Cytotoxicity against human Jurkat cells at =>10 uM; format: functional, cell-based; procedure, shortened: as §1

Row | Structure (SMILES) | Activity (Jurkat [1]) | HC50 [2] | Activity (Jurkat [3]) | Activity (Jurkat [4]) | Activity (Jurkat [5]) | Activity (Jurkat [6]) | Activity (Jurkat [7])
1 | CC(=O)N[C@H]1[C@H](O[C@H]2CC[C@]3(C)[C@H]4CC=C5[C@@H]6CC(C)(C)[C@@H](O)C[C@]6(C(=O)O)[C@H](O)C[C@@]5(C)[C@]4(C)CC[C@H]3C2(C)C)O[C@H](CO[C@@H]2O[C@H](C)[C@H](O)[C@H](O)[C@H]2O[C@@H]2OC[C@@H](O)[C@H](O)[C@H]2O)[C@@H](O)[C@@H]1O | Not toxic | > 400 µg/mL | Active | – | – | – | –
2 | C[C@@H]1O[C@@H](O[C@H]2[C@H](OC(=O)[C@]34C[C@H](OC(=O)c5ccccc5O)C(C)(C)C[C@H]3C3=CC[C@@H]5[C@@]6(C)CC[C@H](O[C@@H]7O[C@H](CO[C@@H]8O[C@H](C)[C@H](O)[C@H](O)[C@H]8O[C@@H]8OC[C@@H](O)[C@H](O)[C@H]8O)[C@@H](O)[C@H](O)[C@H]7O[C@@H]7O[C@H](CO)[C@@H](O)[C@H](O)[C@H]7O)C(C)(C)[C@@H]6CC[C@@]5(C)[C@]3(C)C[C@H]4O)O[C@H](CO)[C@@H](O)[C@@H]2O)[C@H](O)[C@H](O[C@@H]2O[C@H](CO)[C@@H](O)[C@H](O)[C@H]2O)[C@H]1O[C@@H]1O[C@@H](CO)[C@H](O)[C@H]1O [ADIANTHIFOLIOSIDE B] | – | – | – | Dose-dependent effect | Active | 1.21 | –
3 | CC(=O)N[C@H]1[C@H](O[C@H]2CC[C@]3(C)[C@H]4CC=C5[C@@H]6CC(C)(C)[C@@H](OC(=O)c7ccccc7O)C[C@]6(C(=O)O[C@@H]6O[C@H](CO)[C@@H](O)[C@H](O)[C@H]6O[C@@H]6O[C@@H](C)[C@H](O[C@@H]7O[C@@H](CO)[C@H](O)[C@H]7O)[C@@H](O[C@@H]7O[C@H](CO)[C@@H](O)[C@H](O)[C@H]7O)[C@H]6O)[C@H](O)C[C@@]5(C)[C@]4(C)CC[C@H]3C2(C)C)O[C@H](CO[C@@H]2O[C@H](C)[C@H](O)[C@H](O)[C@H]2O[C@@H]2OC[C@@H](O)[C@H](O)[C@H]2O)[C@@H](O)[C@@H]1O [ADIANTHIFOLIOSIDE A] | Toxic | 17.5 µg/mL | – | – | – | – | –
4 | C=CC(C)(CC/C=C(\CO)C(=O)O[C@H]1C[C@]2(C(=O)O)[C@H](O)C[C@]3(C)C(=CC[C@@H]4[C@@]5(C)CC[C@H](O[C@@H]6O[C@H](CO[C@@H]7O[C@H](C)[C@H](O)[C@H](O)[C@H]7O[C@@H]7OC[C@@H](O)[C@H](O)[C@H]7O)[C@@H](O)[C@H](O)[C@H]6O[C@@H]6O[C@H](CO)[C@@H](O)[C@H](O)[C@H]6O)C(C)(C)[C@@H]5CC[C@]43C)[C@@H]2CC1(C)C)O[C@@H]1O[C@@H](C)[C@H](O)[C@@H](O)[C@@H]1O (stereo not given in full) | – | > 400 µg/mL | – | – | – | – | Toxic
